Calls of active or inactive are those of the source. The calls are words filed in the database; no cut-off is given here.
Columns and labels:
[1] = biological target: T1, Adenosine receptor A1 (Homo sapiens, UniProt P30542); assay: Displacement of [3H]DPCPX from human adenosine A1 receptor expressed in CHO cell membranes incubated for 60 mins by scintillation counting method; set-up: species or system Cell membrane
T1 sequence (P30542 whole entry): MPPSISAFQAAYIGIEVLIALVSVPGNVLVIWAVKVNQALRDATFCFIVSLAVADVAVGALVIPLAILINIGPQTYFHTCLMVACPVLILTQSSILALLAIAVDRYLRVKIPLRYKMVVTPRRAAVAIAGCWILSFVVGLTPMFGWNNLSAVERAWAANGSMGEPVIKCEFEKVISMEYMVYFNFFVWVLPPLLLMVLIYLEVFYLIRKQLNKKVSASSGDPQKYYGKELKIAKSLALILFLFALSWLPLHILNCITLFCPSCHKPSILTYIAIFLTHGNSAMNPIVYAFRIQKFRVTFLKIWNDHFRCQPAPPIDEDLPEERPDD

[2] = biological target: Adenosine receptor A2a (Homo sapiens) (UniProt P29274); assay: Displacement of [3H]ZM2421385 from adenosine A2A receptor expressed in human HeLa cell membranes at 1 uM incubated for 30 mins by scintillation counting method; conditions: Cell membrane
Chain of Adenosine receptor A2a (Homo sapiens) (P29274 whole entry): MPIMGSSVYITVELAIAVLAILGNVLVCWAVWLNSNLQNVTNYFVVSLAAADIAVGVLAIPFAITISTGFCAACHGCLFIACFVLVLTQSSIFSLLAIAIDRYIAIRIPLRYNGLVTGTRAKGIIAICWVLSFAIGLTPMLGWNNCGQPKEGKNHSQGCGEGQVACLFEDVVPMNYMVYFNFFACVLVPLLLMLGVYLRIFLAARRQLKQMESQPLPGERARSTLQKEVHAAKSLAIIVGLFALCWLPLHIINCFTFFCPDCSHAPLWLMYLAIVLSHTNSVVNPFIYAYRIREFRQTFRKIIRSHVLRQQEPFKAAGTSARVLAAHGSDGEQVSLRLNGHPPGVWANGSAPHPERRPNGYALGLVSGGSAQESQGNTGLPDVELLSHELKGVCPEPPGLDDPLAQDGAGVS

[3] = biological target: T2, Adenosine receptor A3 (Homo sapiens) (UniProt P0DMS8); assay: Displacement of [3H]NECA from adenosine A3 receptor expressed in human HeLa cell membranes at 1 uM incubated for 180 mins by scintillation counting method; conditions: Cell membrane
T2 sequence (whole entry): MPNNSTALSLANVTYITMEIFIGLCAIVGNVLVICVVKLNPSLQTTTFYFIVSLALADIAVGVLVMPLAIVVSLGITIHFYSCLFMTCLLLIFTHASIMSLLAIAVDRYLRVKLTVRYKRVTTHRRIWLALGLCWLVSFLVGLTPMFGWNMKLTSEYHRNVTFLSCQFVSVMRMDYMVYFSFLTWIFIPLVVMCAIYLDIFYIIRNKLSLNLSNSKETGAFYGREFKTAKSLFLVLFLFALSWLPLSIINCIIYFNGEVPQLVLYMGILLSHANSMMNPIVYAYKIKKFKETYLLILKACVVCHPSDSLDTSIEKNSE
How it was run: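 hA3AR in HeLa membranes (3 pmol/mg protein) with 10 nM [3H]NECA (KD 8.7 nM); nonspecific binding with 100 μM R-PIA; incubated 180 min at 25 °C, washed, filtered, radioactivity counted.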

[4] = biological target: T3, Adenosine receptor A2b (Homo sapiens) (UniProt P29275); assay: Displacement of [3H]DPCPX from human adenosine A2B receptor expressed in HEK293 cell membranes at 1 uM incubated for 30 mins by scintillation counting method; conditions: Cell membrane, filed as antagonist
T3 sequence (whole entry): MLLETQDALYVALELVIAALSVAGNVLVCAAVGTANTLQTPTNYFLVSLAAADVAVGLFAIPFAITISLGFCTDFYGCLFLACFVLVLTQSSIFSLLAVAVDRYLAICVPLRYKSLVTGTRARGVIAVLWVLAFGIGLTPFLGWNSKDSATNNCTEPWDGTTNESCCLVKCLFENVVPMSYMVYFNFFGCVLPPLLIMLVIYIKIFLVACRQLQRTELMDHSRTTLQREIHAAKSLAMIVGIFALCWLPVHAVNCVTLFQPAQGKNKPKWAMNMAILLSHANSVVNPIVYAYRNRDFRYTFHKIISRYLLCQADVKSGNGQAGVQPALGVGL

[5] = system: DU-145; assay: Antimigratory activity in human DU-145 cells assessed as reduction in cell migration at Ki level incubated for 72 hrs by crystal violet staining based confocal microscopy; assay type: functional
How it was run: (§1)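 Transwell migration, 8.0 μm pore polycarbonate membrane; 10⁵ cells seeded in serum-free medium in upper chamber, complete medium with 10% FBS below. Cells kept in RPMI 1640, 10% FBS. Migration scored after 72 h without or with treatment; migrated cells fixed in 4% paraformaldehyde, crystal violet stained, counted in five random fields; at least three chambers from three experiments.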

[6] = system: PC-3; assay: Antimetastatic activity in human PC-3 cells assessed as induction of actin skeleton reorganization at Ki level incubated for 72 hrs by confocal laser scanning microscopy; assay type: functional, cell-based
[7] = system: PC-3; assay: Antimigratory activity in human PC-3 cells assessed as reduction in cell migration at Ki level incubated for 72 hrs by crystal violet staining based confocal microscopy; assay type: functional; set-up: scale not given: the % may be the effect or the level left; how it was run: as §1
[8] = biological target: T4, CYP3A4 (Homo sapiens, UniProt P08684); assay: Inhibition of CYP3A4 (unknown origin) expressed in insect cell microsomes at 10 uM in presence of BFC substrate by fluorescence based assay relative to control; assay type: ADME, Microsome; conditions: recombinant CYP3A4 expressed in insect cell microsomes, probe BFC
T4 sequence (P08684 whole entry, canonical isoform): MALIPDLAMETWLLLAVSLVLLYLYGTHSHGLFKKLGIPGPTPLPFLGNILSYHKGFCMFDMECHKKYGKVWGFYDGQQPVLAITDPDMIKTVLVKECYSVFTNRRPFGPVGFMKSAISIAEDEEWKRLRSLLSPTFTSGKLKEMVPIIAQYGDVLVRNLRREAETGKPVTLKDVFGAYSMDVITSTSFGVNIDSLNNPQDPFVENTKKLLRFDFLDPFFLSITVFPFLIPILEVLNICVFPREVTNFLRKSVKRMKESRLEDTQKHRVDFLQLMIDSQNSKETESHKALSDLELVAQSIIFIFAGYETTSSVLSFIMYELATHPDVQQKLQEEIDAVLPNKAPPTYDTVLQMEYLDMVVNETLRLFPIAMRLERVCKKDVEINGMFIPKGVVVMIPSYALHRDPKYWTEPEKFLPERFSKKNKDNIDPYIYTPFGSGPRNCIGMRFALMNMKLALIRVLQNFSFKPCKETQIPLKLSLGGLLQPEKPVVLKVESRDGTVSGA
How it was run: (§2)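 cDNA-expressed P450 in insect cell microsomes; cofactor mix of KH2PO4 buffer, 1.3 mM NADP, 3.3 mM MgCl2, 3.3 mM glucose-6-phosphate, 0.4 U/mL G6PDH. Preincubated 5 min at 37 °C, started with prewarmed enzyme/substrate mix, stopped at an isoform-specific time. Fluorescence read; percentage inhibition at 1 and 10 μM; mean of n = 3.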

[9] = biological target: T4, CYP3A4; assay: Inhibition of CYP3A4 (unknown origin) expressed in insect cell microsomes at 1 uM in presence of DBF substrate by fluorescence based assay relative to control; assay type: ADME, Microsome; conditions: recombinant CYP3A4 expressed in insect cell microsomes, probe DBF; how it was run: as §2
[10] = biological target: T4, CYP3A4; assay: Inhibition of CYP3A4 (unknown origin) expressed in insect cell microsomes at 1 uM in presence of BFC substrate by fluorescence based assay relative to control; assay type: ADME, Microsome; conditions: recombinant CYP3A4 expressed in insect cell microsomes, probe BFC; how it was run: as §2
[11] = system: LNCaP; assay: Toxicity in human LNCaP cells assessed as effect on cell growth at 10 to 100 uM by MTT assay; assay type: cell-based; conditions: dose 10-100 µM
How it was run: (§3)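 Prostate cancer cells cultured in RPMI 1640 with 10% FBS, penicillin and streptomycin at 37 °C, 5% CO2; tested at 10 and 100 μM by MTT assay with cisplatin as control.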

[12] = system: LNCaP; assay: Antimigratory activity in human LNCaP cells assessed as reduction in cell migration at Ki level incubated for 72 hrs by crystal violet staining based confocal microscopy; assay type: functional; how it was run: as §1
[13] = system: PC-3; assay: Antimetastatic activity in human PC-3 cells assessed as effect on cell shape at Ki level incubated for 72 hrs by confocal laser scanning microscopy; assay type: functional, cell-based
[14] = system: PC-3; assay: Toxicity in human PC-3 cells assessed as effect on cell growth at 10 to 100 uM by MTT assay; assay type: cell-based; conditions: pc-3, 100 µM, dose 10-100 µM; how it was run: as §3
[15] = biological target: T5, CYP2D6 (Homo sapiens, UniProt P10635); assay: Inhibition of CYP2D6 (unknown origin) expressed in insect cell microsomes at 10 uM by fluorescence based assay relative to control; assay type: ADME, Microsome; conditions: recombinant CYP2D6 expressed in insect cell microsomes; how it was run: as §2
T5 sequence (P10635 whole entry): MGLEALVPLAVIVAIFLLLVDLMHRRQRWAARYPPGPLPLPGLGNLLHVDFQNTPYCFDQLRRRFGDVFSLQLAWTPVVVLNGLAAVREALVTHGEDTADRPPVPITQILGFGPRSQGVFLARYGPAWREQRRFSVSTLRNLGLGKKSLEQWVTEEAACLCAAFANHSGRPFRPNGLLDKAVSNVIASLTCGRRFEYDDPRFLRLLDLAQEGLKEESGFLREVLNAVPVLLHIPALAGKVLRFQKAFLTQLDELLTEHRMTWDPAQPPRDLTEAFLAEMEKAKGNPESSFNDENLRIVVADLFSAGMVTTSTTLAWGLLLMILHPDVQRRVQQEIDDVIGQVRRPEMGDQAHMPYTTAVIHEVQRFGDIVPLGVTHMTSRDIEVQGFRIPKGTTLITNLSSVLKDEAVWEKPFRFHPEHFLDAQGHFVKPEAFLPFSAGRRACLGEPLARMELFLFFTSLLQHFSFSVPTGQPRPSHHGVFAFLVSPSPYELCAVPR

[16] = system: DU-145; assay: Toxicity in human DU-145 cells assessed as effect on cell growth at 10 to 100 uM by MTT assay; assay type: cell-based; conditions: du-145, 100 µM, dose 10-100 µM; how it was run: as §3
[17] = Stability in human liver microsomes in NADP incubated up to 60 mins by UPLC-MS/MS analysis; assay type: ADME, Microsome; conditions: read-out: Stabilty
How it was run: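 Human microsomes at 37 °C in 50 mM phosphate buffer pH 7.4 with 3 mM MgCl2, 1 mM NADP, 10 mM glucose-6-phosphate, 1 U/mL G6PDH. Samples at 0, 10, 20, 40, 60 min quenched into cold acetonitrile with 0.5% formic acid, centrifuged; supernatant analysed by UPLC–MS/MS on C18 column.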

[18] = biological target: T4, CYP3A4; assay: Inhibition of CYP3A4 (unknown origin) expressed in insect cell microsomes at 10 uM in presence of DBF substrate by fluorescence based assay relative to control; assay type: ADME, Microsome; conditions: recombinant CYP3A4 expressed in insect cell microsomes, probe DBF; how it was run: as §2
[19] = biological target: T5, CYP2D6; assay: Inhibition of CYP2D6 (unknown origin) expressed in insect cell microsomes at 1 uM by fluorescence based assay relative to control; assay type: ADME, Microsome; conditions: recombinant CYP2D6 expressed in insect cell microsomes; how it was run: as §2
[20] = biological target: T6, Adenosine receptor A2b (Homo sapiens, UniProt P29275); assay: Antagonist activity at human A2B receptor
T6 sequence (P29275 whole entry): T3 sequence (whole entry)

[21] = biological target: T6, Adenosine receptor A2b; assay: Displacement of [3H]DPCPX from human adenosine A2B receptor expressed in HEK293 cell membranes incubated for 30 mins by scintillation counting method; set-up: species or system Cell membrane
[22] = biological target: T7, Adenosine receptor A1 (Homo sapiens) (UniProt P30542); assay: Displacement of [3H]DPCPX from human adenosine A1 receptor expressed in CHO cell membranes at 1 uM incubated for 60 mins by scintillation counting method; conditions: Cell membrane
T7 sequence (whole entry): T1 sequence (P30542 whole entry)

Compound	inhibition [2]	inhibition [3]	Ki [21]	inhibition [22]	Activity [5]	Activity [6]	Activity [7]	Activity [12]	Activity [13]	also measured
CC1=C(C(=O)OCc2ccccc2)C(c2ccco2)NC(=O)N1C (racemic)	37%	11%								Ki [1]: 1.74 µM; inhibition [4]: 41%
CCOC(=O)C1=C(C)NC(=O)NC1c1ccsc1 (racemic)					Active	Active	35%	Active	Active	inhibition at 10 µM [8]: 44%; inhibition at 1 µM [9]: 4%; inhibition at 1 µM [10]: 15%; Activity [11]: Non-Toxic; Activity [14]: Non-Toxic; inhibition at 10 µM [15]: 22%; Activity [16]: Non-Toxic; remaining at 1 h [17]: 65%; inhibition at 10 µM [18]: 12%; inhibition at 1 µM [19]: 15%
CCCn1c(=O)[nH]c2nc(-c3cnn(Cc4cccc(C(F)(F)F)c4)c3)[nH]c2c1=O										Ki [20]: 0.006 µM
CC1=C(C(=O)OCC(C)C)C(c2ccoc2)NC(=O)N1 (racemic)	31%	16%	0.326 µM							Ki [1]: 3.09 µM
CCCn1c(=O)[nH]c2nc(-c3ccc(S(=O)(=O)N4CCN(c5ccc(Cl)cc5)CC4)cc3)[nH]c2c1=O					Active	Active	Active	Active	Active	
CCCOC(=O)C1=C(C)NC(=O)NC1c1ccoc1 (racemic)	45%	11%	1.19 µM	50%						

Second part, led by results:

inhibition [2]	inhibition [3]	Ki [21]	inhibition [22]	Compound	Activity [5]	Activity [6]	Activity [7]	Activity [12]	Activity [13]	also measured
	1%			CC1=C(C(=O)OC(C)C)C(c2ccco2)NC(=S)N1 (racemic)	Active	Active	50%	Active	Active	inhibition at 10 µM [8]: 13%; inhibition at 1 µM [9]: 3%; inhibition at 1 µM [10]: 1%; Activity [11]: Non-Toxic; Activity [14]: Non-Toxic; inhibition at 10 µM [15]: 12%; Activity [16]: Non-Toxic; remaining at 1 h [17]: 77%; inhibition at 10 µM [18]: 1%; inhibition at 1 µM [19]: 15%
26%	2%	1.09 µM	24%	CC1=C(C(=O)OC2CCC2)C(c2cccs2)NC(=O)N1 (racemic)						
36%	1%	0.138 µM	29%	CC1=C(C(=O)OCC2CC2)C(c2ccco2)NC(=O)N1 (racemic)						

Source: ChEMBL document CHEMBL4765483 (J Med Chem, 2021)
